{"data": "Published values collected from several papers", "TEK": "Angiopoietin-1 receptor (TEK, Homo sapiens, UniProt Q02763)", "TEK Y897S": "Angiopoietin-1 receptor (TEK, Homo sapiens, UniProt Q02763, Y897S)", "note": "Protocols differ between the studies behind these lines."}
{"Compound": "Cc1[nH]c(/C=C2\\C(=O)Nc3ccc(F)cc32)c(C)c1C(=O)N[C@H]1CCN(C(=O)N(C)C)C1", "target": "TEK", "test": "enzyme activity, inhibitor", "setting": "1 µM", "measurement": "remaining activity", "result": "87%"}
{"Compound": "Cc1ccc(NC(=O)c2ccc(C)c(C(F)(F)F)c2)cc1C#Cc1nn(C2CCC(O)CC2)c2ncnc(N)c12 (centres unmarked)", "target": "TEK Y897S", "test": "enzyme activity, inhibitor", "setting": "10 µM", "measurement": "remaining activity", "result": "0%"}
{"Compound": "CSc1cccnc1N1CCN(Cc2nc3ccccc3[nH]2)CC1", "target": "TEK", "test": "cell-free assay, competition with immobilised ligand", "setting": "1 µM", "measurement": "remaining binding", "result": "100%"}
{"Compound": "CC(C)(C)c1nc2c(s1)c1nc(N)ncc1c1ccc(NS(=O)(=O)c3c(F)cccc3F)c(F)c12", "target": "TEK", "test": "enzyme activity, inhibitor, radiometric", "setting": "1 µM", "measurement": "remaining activity", "result": "79%"}
{"Compound": "C[C@H](c1ccc(F)cc1)N(Cc1cccc(C(=O)O)c1)C(=O)c1cnc2ccccc2c1", "target": "TEK", "test": "cell-free assay, competition with immobilised ligand", "setting": "1 µM", "measurement": "remaining binding", "result": "98%"}
{"Compound": "CCN(CC)c1ccc(C2=NNC(=O)CC2C)cc1[N+](=O)[O-] (centres unmarked)", "target": "TEK", "test": "enzyme activity, inhibitor", "setting": "10 µM", "measurement": "remaining activity", "result": "24%"}
{"Compound": "Cc1noc([C@H]2C[C@@H](c3ccc(C(F)(F)F)cc3)CN(C(=O)N3CCS(=O)(=O)C3)C2)n1", "target": "TEK", "test": "cell-free assay, competition with immobilised ligand", "setting": "1 µM", "measurement": "remaining binding", "result": "100%"}
{"Compound": "N#CCCc1ccc2c(c1)-c1[nH]c3ccc([N+](=O)[O-])cc3c1CC(=O)N2", "target": "TEK", "test": "cell-free assay", "setting": "0.5 µM", "measurement": "remaining signal", "result": "97.6%"}
{"Compound": "CCOc1cc(-c2nncn2C)ccc1Nc1ncc2cc(C)nc(NCC(C)(C)C)c2n1", "target": "TEK", "test": "enzyme activity, inhibitor, FRET", "setting": "1 µM", "measurement": "inhibition", "result": "< 15%"}
{"Compound": "CS(=O)(=O)Nc1cccc(-c2csc(NC(=O)CSc3nc4nccnc4c(=O)n3CCc3ccccc3)n2)c1", "target": "TEK", "test": "enzyme activity, inhibitor", "setting": "10 µM", "measurement": "inhibition", "result": "3%"}
{"Compound": "FC(F)(F)c1ccc2c(c1)nc(-c1cccnc1)n2C1CC1", "target": "TEK", "test": "cell-free assay, competition with immobilised ligand", "setting": "1 µM", "measurement": "remaining binding", "result": "100%"}
{"Compound": "CNC(=O)c1cc(Oc2ccc(NC(=O)Nc3ccc(Cl)c(C(F)(F)F)c3)cc2)ccn1", "target": "TEK", "test": "cell-free assay", "setting": "0.5 µM", "measurement": "remaining signal", "result": "104%"}
{"Compound": "CCCOc1ccc(OC)c(F)c1C(=O)c1ccc(C(=O)N[C@@H]2CNC[C@H]2NC(=O)c2ccc3[nH]ncc3c2)cc1", "target": "TEK", "test": "enzyme activity, inhibitor", "setting": "10 µM", "measurement": "remaining activity", "result": "49%"}
{"Compound": "CN([C@@H]1CCc2c(CC(=O)O)c3cc(S(C)(=O)=O)ccc3n2C1)S(=O)(=O)c1ccc(F)cc1", "target": "TEK", "test": "cell-free assay, competition with immobilised ligand", "setting": "1 µM", "measurement": "remaining binding", "result": "88%"}
{"Compound": "Cc1cnc(NC2CCOCC2)nc1-n1cnc(C(=O)NC(CN)c2cc(F)cc(Cl)c2)c1 (centres unmarked)", "target": "TEK Y897S", "test": "enzyme activity, inhibitor, radiometric", "setting": "1 µM", "measurement": "remaining activity", "result": "105%"}
{"Compound": "CNCc1ccc(-c2cc(-c3nc(-c4ccc(S(=O)(=O)C(C)C)cc4)cnc3N)on2)cc1", "target": "TEK", "test": "enzyme activity, inhibitor", "setting": "2 µM", "measurement": "inhibition", "result": "44%"}
{"Compound": "Cc1cc(NC(=O)c2cccc3cc(-c4cccc5[nH]nc(N)c45)ccc23)ccc1F", "target": "TEK", "test": "enzyme activity, inhibitor", "setting": "0.1 µM", "measurement": "activity vs control", "result": "96%"}
{"Compound": "CCc1ccccc1C(=O)Nc1n[nH]c2c(C)c(F)c(C3C(C#N)=C(C)N(C)C(C)=C3C#N)cc12", "target": "TEK", "test": "cell-free assay, competition with immobilised ligand", "setting": "1 µM", "measurement": "remaining binding", "result": "91%"}
{"Compound": "CNC(=O)c1cc2c(Oc3ccc(NC(=O)C4(C(=O)Nc5ccc(F)cc5)CC4)cc3)ccnc2cc1OC", "target": "TEK", "test": "enzyme activity, inhibitor, radiometric", "setting": "1 µM", "measurement": "inhibition", "result": "99%"}
{"Compound": "O=C(Nc1cnn(-c2csc(C(=O)NC3COC3)c2)c1)Nc1ccccc1Cl", "target": "TEK", "test": "enzyme activity, inhibitor", "setting": "5 µM", "measurement": "remaining activity", "result": "100%"}
{"Compound": "COc1cc2ncnc(Nc3ccc(Oc4ccccc4)cc3C)c2cc1OC", "target": "TEK", "test": "enzyme activity, inhibitor", "setting": "1 µM", "measurement": "inhibition", "result": "13%"}
{"Compound": "CC(=O)N1CCC(c2ccc(C(=O)NC3=NCCN3)cc2C(F)(F)F)CC1", "target": "TEK", "test": "cell-free assay, competition with immobilised ligand", "setting": "1 µM", "measurement": "remaining binding", "result": "100%"}
{"Compound": "CC(C)(O)[C@H]1CC[C@H](Nc2ccc3ncc(-c4cccc(C(F)(F)F)c4)n3n2)CC1", "target": "TEK", "test": "enzyme activity, inhibitor", "setting": "1 µM", "measurement": "remaining activity", "result": "89%"}
